Measurements: paper PMC3709443 (Natural product communications, 2009)
Converted amounts (≈) assume the structure as drawn. Read-outs that look alike come from different tables or passages of the source.

What was measured:
[1] = system: Leishmania donovani promastigotes; assay: Antileishmanial assay; type: cell-based; settings: for IC50 / IC90: Leishmania donovani, 72 h; for IC50: read-out: L. donovani IC50; for IC90: read-out: L. donovani IC90; for L. donovani IC50 / L. donovani IC90: promastigotes, 26°C, 72 hours
In short: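 L. donovani promastigote culture at 2×10^6 cells/mL exposed to diluted test compound in 96-well format. Incubation 26°C, 72 h. Growth read by Alamar blue. IC50 computed from the growth-inhibition curve. Pentamidine and amphotericin B served as reference agents.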

[2] = system: VERO cells (monkey kidney fibroblasts); assay: Cytotoxicity to VERO cells; type: cell-based; settings: for IC50: Primates, Vero; for VERO cells IC50: Table 2, maximum dose tested 4760 ng/mL
[3] = system: P. falciparum D6 (chloroquine-sensitive clone); assay: Antimalarial parasite LDH assay, D6 strain; type: cell-based, Plasmodium falciparum; settings: for IC50: Plasmodium falciparum, D6, 72 h, read-out: P. falciparum D6 IC50; for P. falciparum D6 IC50: chloroquine-sensitive clone, 72 h, pLDH readout
[4] = system: P. falciparum W2 (chloroquine-resistant clone); assay: Antimalarial parasite LDH assay, W2 strain; type: cell-based, Plasmodium falciparum; settings: for IC50: Plasmodium falciparum, W2, 72 h, read-out: P. falciparum W2 IC50; for P. falciparum W2 IC50: chloroquine-resistant clone, 72 h, pLDH readout
[5] = system: Mycobacterium intracellulare ATCC 23068; assay: Antimicrobial susceptibility assay, M. intracellulare; type: cell-based; settings: for M. intracellulare IC50: first value of IC50/MIC
In short: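 Modified Alamar Blue procedure within modified CLSI methods. Test compound in DMSO, serially diluted in 20% DMSO/saline, duplicate wells. Inoculum in assay medium to target CFU/mL. Fluorescence 544ex/590em read before and after incubation. IC50 from percent growth vs concentration. MIC is the lowest concentration with no detectable growth. MBC from 5 μL of clear wells subcultured on agar. Ciprofloxacin control.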

[6] = system: Aspergillus fumigatus ATCC 90906; assay: Antimicrobial susceptibility assay, A. fumigatus; type: cell-based; settings: for A. fumigatus IC50: first value of IC50/MIC
In short: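 Modified CLSI broth dilution. Test compound dissolved in DMSO, serially diluted in 20% DMSO/saline and plated in duplicate. Inoculum prepared in assay medium to target CFU/mL. Fluorescence (544ex/590em) read before and after incubation. IC50 from percent growth vs concentration. MIC is the lowest concentration with no detectable growth. MFC is taken from 5 μL of each clear well subcultured on agar. Amphotericin B control.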

[7] = system: methicillin-resistant Staphylococcus aureus ATCC 43300 (MRS); assay: Antimicrobial susceptibility assay, MRS; type: cell-based; settings: for MRS IC50: first value of IC50/MIC
In short: (§1)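 Modified CLSI broth dilution with test compound dissolved in DMSO and serially diluted in 20% DMSO/saline, in duplicate. Inoculum prepared to target CFU/mL. Plates read at 630 nm before and after incubation. IC50 from percent growth vs concentration. MIC is the lowest concentration with no detectable growth. MBC is the lowest concentration giving no growth when 5 μL from clear wells is subcultured on agar. Ciprofloxacin control.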

[8] = system: LLC-PK11: Pig kidney epithelial; assay: Cytotoxicity assay; type: cell-based; settings: 48 hours; Neutral Red
In short: (§2)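 ATCC-sourced cells seeded at 25000 cells/well and incubated 24 h. Test compound was then added at various concentrations for a further 48 h. Viable cells were measured by a modified Neutral Red procedure. IC50 was determined from dose-response curves of percent growth inhibition. Doxorubicin was the positive control and DMSO the vehicle control.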

[9] = system: KB: Human epidermoid carcinoma; assay: Cytotoxicity assay; type: cell-based; settings: for KB IC50: 48 hours, Neutral Red
In short: as §2

[10] = system: Escherichia coli ATCC 35218; assay: Antimicrobial susceptibility assay, E. coli; type: cell-based; settings: for E. coli IC50: first value of IC50/MIC
In short: as §1

[11] = system: Cryptococcus neoformans ATCC 90113; assay: Antimicrobial susceptibility assay, C. neoformans; type: cell-based; settings: for C. neoformans IC50: first value of IC50/MIC, 50% inhibition of growth; for C. neoformans MIC: second value of IC50/MIC, no detectable growth
In short: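 Modified CLSI broth dilution. Test compound in DMSO, serially diluted in 20% DMSO/saline, duplicate wells. Inoculum in assay medium to target CFU/mL, with growth, solvent and media controls. Absorbance at 630 nm before and after incubation. IC50 from percent growth vs concentration. MIC is the lowest concentration without detectable growth. MFC comes from 5 μL of clear wells plated on agar, no growth. Amphotericin B control.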

[12] = system: SK-OV-3: Human ovarycarcinoma; assay: Cytotoxicity assay; type: cell-based; settings: for SK-OV-3 IC50: 48 hours, Neutral Red
In short: as §2

[13] = system: SK-MEL: Human malignant melanoma; assay: Cytotoxicity assay; type: cell-based; settings: for SK-MEL IC50: 48 hours, Neutral Red
In short: as §2

[14] = system: BT-549: Human ductal carcinoma; assay: Cytotoxicity assay; type: cell-based; settings: for BT-549 IC50: 48 hours, Neutral Red
In short: as §2

Molecule | VERO cells IC50 [2] | M. intracellulare IC50 [5] | A. fumigatus IC50 [6] | MRS IC50 [7] | L. donovani IC50 [1] [µg/mL] | L. donovani IC90 [1] [µg/mL] | LLC-PK11 IC50 [8] [µg/mL] | P. falciparum D6 IC50 [3] [µg/mL] | P. falciparum W2 IC50 [4] [µg/mL] | KB IC50 [9] [µg/mL] | E. coli IC50 [10] | C. neoformans IC50 [11] [µg/mL] | C. neoformans MIC [11] [µg/mL] | SK-OV-3 IC50 [12] [µg/mL] | SK-MEL IC50 [13] [µg/mL] | BT-549 IC50 [14] [µg/mL] | further results
N=C(N)c1ccc(OCCCCCOc2ccc(C(=N)N)cc2)cc1 [Pentamidine, reference compound] |  |  |  |  |  |  |  |  |  |  |  |  |  |  |  |  | IC50 [1]: 2.1 µg/mL (≈ 6.17 µM); IC90 [1]: 4 µg/mL (≈ 11.7 µM)
CCN(CC)CCCC(C)Nc1ccnc2cc(Cl)ccc12 (stereo not drawn) [Chloroquine, chloroquine, reference compound] |  |  |  |  |  |  |  |  |  |  |  |  |  |  |  |  | IC50 ([2]; read-out: VERO cells IC50): > 4.76 µg/mL; IC50 [3]: 0.015 µg/mL (≈ 0.0469 µM); IC50 [4]: 0.135 µg/mL (≈ 0.422 µM)
6-Hydroxybudmunchiamine K [Compound 2] | NC (NC = Not cytotoxic (up to the maximum dose tested of 4760 ng/mL)) | -/- (- =Not Active) | -/- (- =Not Active) | -/- (- =Not Active) | 3.4 | 7 | 5.3 | 0.16 | 0.22 | 6.0 | -/- (- =Not Active) | 10.0 | 20.0 | 6.5 | 5.8 | 6.0 | antimicrobial activity against C. neoformans in words [11]: weakly active
O=C(O)c1cn(C2CC2)c2cc(N3CCNCC3)c(F)cc2c1=O [Ciprofloxacin, ciprofloxacin, reference compound] |  |  |  |  |  |  |  |  |  |  |  |  |  |  |  |  | IC50 ([5]; Mycobacterium intracellulare, ATCC23068, read-out: M. intracellulare IC50): 0.5 µg/mL (≈ 1.51 µM); MIC ([5]; Mycobacterium intracellulare, ATCC23068, read-out: M. intracellulare MIC): 1 µg/mL (≈ 3.02 µM); IC50 ([7]; Staphylococcus aureus, ATCC43300, read-out: MRS IC50): 0.09 µg/mL (≈ 0.272 µM); MIC ([7]; Staphylococcus aureus, ATCC43300, read-out: MRS MIC): 0.5 µg/mL (≈ 1.51 µM); IC50 ([10]; Escherichia coli, ATCC35218, read-out: E. coli IC50): 0.004 µg/mL (≈ 0.0121 µM)
CCCCCCCCCCCCCCCC1CC(=O)NCCCN(C)CCCCN(C)CCCN1 (stereo not drawn) [Compound 3, 5-Normethylbudmunchiamine K] | 3 µg/mL | 4.0 µg/mL | -/- (- =Not Active) | 6.5 µg/mL | 0.8 | 1.3 | 2.5 | 0.14 | 0.21 | 2.3 | 6.5 µg/mL | 1.0 | 2.5 | 4.8 | 2.0 | 2.0 | M. intracellulare MIC ([5]; second value of IC50/MIC): 20.0 µg/mL; MRS MIC ([7]; second value of IC50/MIC): 10.0 µg/mL; antileishmanial activity compared with pentamidine ([1]; in words): more potent than pentamidine; E. coli MIC ([10]; second value of IC50/MIC): 10.0 µg/mL
COc1cccc2c1C(=O)c1c(O)c3c(c(O)c1C2=O)C[C@@](O)(C(=O)CO)C[C@@H]3O[C@H]1C[C@H](N)[C@H](O)[C@H](C)O1 [Doxorubicin, reference compound] |  |  |  |  |  |  |  |  |  |  |  |  |  |  |  |  | IC50 ([2]; 48 h, read-out: VERO IC50): > 5 µg/mL; IC50 ([9]; Homo sapiens, 48 h, read-out: KB IC50): 0.9 µg/mL (≈ 1.66 µM); IC50 ([12]; Homo sapiens, SK-OV-3, 48 h, read-out: SK-OV-3 IC50): 0.9 µg/mL (≈ 1.66 µM); IC50 ([13]; Homo sapiens, 48 h, read-out: SK-MEL IC50): 0.85 µg/mL (≈ 1.56 µM); IC50 ([14]; Homo sapiens, BT-549, 48 h, read-out: BT-549 IC50): 0.9 µg/mL (≈ 1.66 µM)
6-Hydroxy-5-normethylbudmunchiamine K [Compound 4] | NC (NC = Not cytotoxic (up to the maximum dose tested of 4760 ng/mL)) | 20.0 µg/mL | -/- (- =Not Active) | 20.0 µg/mL | 2.1 | 7 | 6.0 | 0.12 | 0.27 | 5.4 | -/- (- =Not Active) | 6.0 | 10.0 | 6.2 | 5.7 | 6.0 | antimicrobial activity against C. neoformans in words [11]: weakly active
C[C@@H]1[C@H](O)[C@@H](C)/C=C/C=C/C=C/C=C/C=C/C=C/C=C/[C@H](O[C@@H]2O[C@H](C)[C@@H](O)[C@H](N)[C@@H]2O)C[C@@H]2O[C@](O)(C[C@@H](O)C[C@@H](O)[C@H](O)CC[C@@H](O)C[C@@H](O)CC(=O)O[C@H]1C)C[C@H](O)[C@H]2C(=O)O [Amphotericin B, amphotericin B, reference compound] |  |  |  |  |  |  |  |  |  |  |  |  |  |  |  |  | IC50 ([6]; Aspergillus fumigatus, ATCC90906, read-out: A. fumigatus IC50): 0.6 µg/mL (≈ 0.649 µM); MIC ([6]; Aspergillus fumigatus, ATCC90906, read-out: A. fumigatus MIC): 1.25 µg/mL (≈ 1.35 µM); IC50 [1]: 0.32 µg/mL (≈ 0.346 µM); IC90 [1]: 0.8 µg/mL (≈ 0.866 µM); IC50 ([11]; Cryptococcus neoformans, ATCC90113, read-out: C. neoformans IC50): 0.8 µg/mL (≈ 0.866 µM); MIC ([11]; Cryptococcus neoformans, ATCC90113, read-out: C. neoformans MIC): 1.25 µg/mL (≈ 1.35 µM)
C[C@@H]1CC[C@H]2[C@@H](C)C(=O)O[C@@H]3O[C@@]4(C)CC[C@@H]1[C@]32OO4 [Artemisinin, artemisinin, reference compound] |  |  |  |  |  |  |  |  |  |  |  |  |  |  |  |  | IC50 ([2]; read-out: VERO cells IC50): > 4.76 µg/mL; IC50 [3]: 0.01 µg/mL (≈ 0.0354 µM); IC50 [4]: 0.006 µg/mL (≈ 0.0213 µM)
